Results taken from ChEMBL document CHEMBL3098060, “Antitumor potential of conjugable valinomycins bearing hydroxyl sites: in vitro studies” (ACS Med Chem Lett, 2013).
Activity calls are given as the source filed them. No cut-off for these calls is given here.

Legend:
[1] = system: C6; assay: Cytotoxicity against rat C6 cells after 72 hrs by MTT assay; type: functional, cell-based; conditions: C6, 72 h
Summary of the method: (§1)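 Cells exposed to 0.0001–10 μM for 72 h. Viability by MTT conversion, expressed as % of cells viable. IC50 taken as the concentration giving 50% inhibition of survival, from concentration–viability profiles. Three independent experiments, each in duplicate, averaged.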

[2] = system: C6; assay: Induction of apoptosis in rat C6 cells assessed as fragmentation of mitochondrial network at 1 uM after 72 hrs by MitoTracker Red CMXRos staining-based fluorescence microscopy; type: functional, cell-based
Summary of the method: (§2)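 C6 glioma cells seeded at 100,000 per well and treated 72 h at 37 °C, 5% CO2, with 50 nM or 1 μM depending on compound. Mitochondria stained with 25 nM MitoTracker Red CMXRos and network morphology imaged against untreated controls. Over 10 cells examined per experiment, 3 independent experiments.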

[3] = system: MCF7; assay: Cytotoxicity against human MCF7 cells after 72 hrs by MTT assay; type: functional, cell-based; conditions: MCF7, 72 h; summary of the method: as §1
[4] = system: MCF7; assay: Induction of mitochondrial membrane depolarization in human MCF7 cells after 72 hrs by JC-1 staining-based FACS flow cytometric analysis (reference value: 1%); type: functional
[5] = system: MCF7; assay: Cell cycle arrest in human MCF7 cells assessed as accumulation at G2/M phase at 5 uM after 24 hrs by propidium iodide staining-based FACS flow cytometric analysis (reference value: 25.92%); type: functional
[6] = system: A2780; assay: Cytotoxicity against human A2780 cells after 72 hrs by MTT assay; type: functional, cell-based; conditions: A2780, 72 h; summary of the method: as §1
[7] = system: C6; assay: Cytotoxicity against rat C6 cells assessed as cell survival at 0.0001 to 10 uM by MTT assay; type: functional, cell-based; conditions: TDE = time-dependent effect
Summary of the method: (§3)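 Cells seeded at 10,000 per well and treated with 0.0001–10 μM. Incubated at 37 °C in CO2 for 24, 48 or 72 h. Viable cells measured by MTT conversion. Time course shown at a fixed 0.01 μM.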

[8] = system: MCF7; assay: Cell cycle arrest in human MCF7 cells assessed as accumulation at S phase at 5 uM after 24 hrs by propidium iodide staining-based FACS flow cytometric analysis (reference value: 9.74%); type: functional
[9] = system: MCF7; assay: Cell cycle arrest in human MCF7 cells assessed as accumulation at G0/G1 phase at 5 uM after 24 hrs by propidium iodide staining-based FACS flow cytometric analysis (reference value: 64.34%); type: functional
[10] = system: HepG2; assay: Cytotoxicity against human HepG2 cells after 72 hrs by MTT assay; type: functional, cell-based; conditions: HepG2, 72 h; summary of the method: as §1
[11] = system: C6; assay: Induction of apoptosis in rat C6 cells assessed as fragmentation of mitochondrial network at 50 nM after 72 hrs by MitoTracker Red CMXRos staining-based fluorescence microscopy; type: functional, cell-based; summary of the method: as §2
[12] = system: C6; assay: Cytotoxicity against rat C6 cells assessed as cell survival after 24 to 72 hrs by MTT assay; type: functional, cell-based; summary of the method: as §3
[13] = system: HepG2; assay: Cytotoxicity against human HepG2 cells assessed as cell survival at 0.0001 to 10 uM by MTT assay; type: functional, cell-based; conditions: TDE = time-dependent effect; summary of the method: as §3
[14] = system: A2780; assay: Cytotoxicity against human A2780 cells assessed as cell survival at 0.0001 to 10 uM by MTT assay; type: functional, cell-based; conditions: TDE = time-dependent effect; summary of the method: as §3
[15] = system: HepG2; assay: Cytotoxicity against human HepG2 cells assessed as cell survival after 24 to 72 hrs by MTT assay; type: functional, cell-based; summary of the method: as §3
[16] = system: A2780; assay: Cytotoxicity against human A2780 cells assessed as cell survival after 24 to 72 hrs by MTT assay; type: functional, cell-based; summary of the method: as §3
[17] = system: MCF7; assay: Cell cycle arrest in human MCF7 cells assessed as accumulation at G0/G1 phase at 0.05 uM after 24 hrs by propidium iodide staining-based FACS flow cytometric analysis (reference value: 64.34%); type: functional
[18] = system: MCF7; assay: Cytotoxicity against human MCF7 cells assessed as cell survival at 0.0001 to 10 uM by MTT assay; type: functional, cell-based; conditions: TDE = time-dependent effect; summary of the method: as §3
[19] = system: MCF7; assay: Cytotoxicity against human MCF7 cells assessed as cell survival after 24 to 72 hrs by MTT assay; type: functional, cell-based; summary of the method: as §3
[20] = system: MCF7; assay: Cell cycle arrest in human MCF7 cells assessed as accumulation at S phase at 0.05 uM after 24 hrs by propidium iodide staining-based FACS flow cytometric analysis (reference value: 9.74%); type: functional
[21] = system: MCF7; assay: Cell cycle arrest in human MCF7 cells assessed as accumulation at G2/M phase at 0.05 uM after 24 hrs by propidium iodide staining-based FACS flow cytometric analysis (reference value: 25.92%); type: functional
[22] = system: A2780; assay: Selectivity ratio of IC50 for human A2780 cells to IC50 for human HepG2 cells; type: functional
Summary of the method: (§4)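 Ratio of two 72 h IC50 values, each from the same MTT viability assay. A2780, MCF-7, HepG2 and rat C6 glioma cells were treated at 0.0001–10 μM. Percent viability was calculated and IC50 taken as the concentration giving 50% survival inhibition. Means are from three independent experiments run in duplicate.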

[23] = system: C6; assay: Selectivity ratio of IC50 for human MCF7 cells to IC50 for rat C6 cells; type: functional; summary of the method: as §4
[24] = system: A2780; assay: Selectivity ratio of IC50 for human A2780 cells to IC50 for rat C6 cells; type: functional; summary of the method: as §4
[25] = system: HepG2; assay: Selectivity ratio of IC50 for human MCF7 cells to IC50 for human HepG2 cells; type: functional; summary of the method: as §4

Row | SMILES | IC50 [1] [nM] | IC50 [3] [nM] | Activity [4] [%] | Activity [5] [%] | IC50 [6] [nM] | Activity [7] | Activity [8] [%] | Activity [9] [%] | IC50 [10] [nM] | Activity [11] | Activity [12] | Activity [13] | Activity [14] | Activity [15] | Activity [16] | Activity [18] | Activity [19] | other results
1 | CC(C)[C@@H]1NC(=O)[C@H](C)OC(=O)[C@@H](C(C)C)NC(=O)[C@@H](C(C)(C)O)OC(=O)[C@H](C(C)C)NC(=O)[C@H](C)OC(=O)[C@@H](C(C)C)NC(=O)[C@@H](C(C)C)OC(=O)[C@H](C(C)C)NC(=O)[C@H](C)OC(=O)[C@@H](C(C)C)NC(=O)[C@@H](C(C)C)OC1=O | 175 | > 10000 | 8.9 | 19.76 | > 10000 | tde | 24.6 | 55.63 | 197 |  |  |  |  |  |  |  |  | Activity [2]: Active
2 | CC(C)[C@@H]1NC(=O)[C@H](C)OC(=O)[C@@H](C(C)C)NC(=O)[C@@H](C(C)C)OC(=O)[C@H](C(C)C)NC(=O)[C@H](C)OC(=O)[C@@H](C(C)(C)O)NC(=O)[C@@H](C(C)C)OC(=O)[C@H](C(C)C)NC(=O)[C@H](C)OC(=O)[C@@H](C(C)C)NC(=O)[C@@H](C(C)C)OC1=O | 2.4 | 3850 | 12.1 |  | 4530 | tde |  |  | 4.3 | Active | Dose-dependent effect | tde | tde | Dose-dependent effect | Dose-dependent effect | tde | Dose-dependent effect | Activity [17]: 55.44%; Activity [20]: 23.07%; Activity [21]: 21.49%
3 | CC(C)[C@@H]1NC(=O)[C@H](C)OC(=O)[C@@H](C(C)C)NC(=O)[C@@H](C(C)C)OC(=O)[C@H](C(C)C)NC(=O)[C@H](C)OC(=O)[C@@H](C(C)C)NC(=O)[C@@H](C(C)C)OC(=O)[C@H](C(C)C)NC(=O)[C@H](C)OC(=O)[C@@H](C(C)C)NC(=O)[C@@H](C(C)C)OC1=O [VALINOMYCIN] | 0.4 | 1770 | 16 | 18.15 | 2180 | tde | 25.79 | 56.07 | 0.8 | Active | Dose-dependent effect | tde | tde | Dose-dependent effect | Dose-dependent effect | tde | Dose-dependent effect | Ratio IC50 [22]: 3; Ratio IC50 [23]: 3; Ratio IC50 [24]: 3; Ratio IC50 [25]: 3
4 | CC(C)[C@@H]1NC(=O)[C@H](C)OC(=O)[C@@H](C(C)C)NC(=O)[C@@H](C(C)C)OC(=O)[C@H](C(C)(C)O)NC(=O)[C@H](C)OC(=O)[C@@H](C(C)C)NC(=O)[C@@H](C(C)C)OC(=O)[C@H](C(C)C)NC(=O)[C@H](C)OC(=O)[C@@H](C(C)C)NC(=O)[C@@H](C(C)C)OC1=O | 2.9 | 3910 | 15.6 | 16.9 | 2510 | tde | 25.57 | 57.53 | 4.9 | Active | Dose-dependent effect | tde | tde | Dose-dependent effect | Dose-dependent effect | tde | Dose-dependent effect | 
